Measurements: ChEMBL document CHEMBL4400542, “Epidermal Growth Factor Receptor-Targeted Multifunctional Photosensitizers for Bladder Cancer Imaging and Photodynamic Therapy” (J Med Chem, 2019)
Calls of active or inactive are those of the source. No cut-off for these calls is given here.

How the values were obtained:
T-24 [1] = test: Induction of apoptosis in human T24 cells assessed as increase in necrotic cells at 1 uM in presence of light by Annexin V/propidium iodide-stining based flow cytometry; format: functional, cell-based
UMUC3 [2] = test: Induction of apoptosis in human UM-UC-3 cells assessed as increase in necrotic cells at 100 nM in presence of light by Annexin V/propidium iodide-stining based flow cytometry; format: functional, cell-based
UMUC3 [3] = test: Induction of apoptosis in human UM-UC-3 cells assessed as increase in necrotic cells at 1 uM in presence of light by Annexin V/propidium iodide-stining based flow cytometry; format: functional, cell-based
UMUC3 [4] = test: Induction of apoptosis in human UM-UC-3 cells assessed as increase in apoptotic cells at 1 uM in presence of light by Annexin V/propidium iodide-stining based flow cytometry; format: functional, cell-based
UMUC3 [5] = test: Anti-tumor activity against human UM-UC-3 cells xenografted in SCID mouse assessed as tumor cure at 0.47 umol/kg, iv in presence of 135 J/cm2 light irradiation at 24 hrs post injection and measured at day 60; format: functional
Outline: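 UMUC-3 cells implanted in right flank of SCID mice; at 4–5 mm tumors, PS given i.v. at 0.47 µmol/kg. Tumors exposed to 665 nm light, 135 J/cm2 at 75 mW/cm2, 24 h post-injection. Tumor regrowth monitored daily; mice euthanized at >400 mm3; tumor-free status scored at day 60.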

T-24 [6] = test: Induction of apoptosis in human T24 cells assessed as increase in apoptotic cells at 100 nM in presence of light by Annexin V/propidium iodide-stining based flow cytometry; format: functional, cell-based
[7] = Induction of singlet oxygen generation in deaerated toluene at 670 nm assessed as singlet decay life time by femtosecond transient absorption spectroscopy; format: functional
UMUC3 [8] = test: Induction of apoptosis in human UM-UC-3 cells assessed as increase in apoptotic cells at 100 nM in presence of light by Annexin V/propidium iodide-stining based flow cytometry; format: functional, cell-based
T-24 [9] = test: Induction of apoptosis in human T24 cells assessed as increase in apoptotic cells at 1 uM in presence of light by Annexin V/propidium iodide-stining based flow cytometry; format: functional, cell-based
[10] = Drug accumulation in mitochondria of human UM-UC-3 cells at 500 nM formulated with 2% pluronic F-127 solution after 24 hrs by mitotracker red based fluorimetry; format: ADME; settings: umuc3, 24 h, 0.5 µM
[11] = Drug uptake in human T24 cells xenografted in SCID mouse at 0.47 umol/kg formulated with 2% pluronic F-127 solution and measured at 24 hrs post injection by IVIS analysis; format: ADME, cell-based, T-24; settings: in vivo
Outline: (§1)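 SCID mice (3/group) bearing UMUC3 or T24 tumors of 4–5 mm injected with PS at 0.47 µmol/kg in Tween80 or Pluronic F-127. Tumor, liver and skin fluorescence followed by IVIS optical imaging (ex 675 nm, em 720) at several time points including 24 h.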

[12] = Induction of singlet oxygen generation in oxygen-free toluene solution at 670 nm assessed as decay rate constant of triplet excited state by femtosecond transient absorption spectroscopy; format: functional
[13] = Induction of singlet oxygen generation assessed as energy transfer from the triplet chlorins to oxygen by femtosecond transient absorption spectroscopy; format: functional
[14] = Drug uptake in human T24 cells xenografted in SCID mouse at 0.47 umol/kg formulated with 1% tween 80 solution and measured at 24 hrs post injection by IVIS analysis; format: ADME, cell-based, T-24; settings: in vivo; outline: as §1
UMUC3 [15] = test: Anti-tumor activity against human UM-UC-3 cells xenografted in SCID mouse assessed as tumor necrosis at 0.47 umol/kg, iv in presence of 135 J/cm2 light irradiation at 24 hrs post injection and measured at 72 hrs post light exposure; format: functional, organism-based
[16] = Drug uptake in human UM-UC-3 cells xenografted in SCID mouse at 0.47 umol/kg formulated with 2% pluronic F-127 solution and measured at 24 hrs post injection by IVIS analysis; format: ADME, cell-based, UMUC3; settings: in vivo; outline: as §1
[17] = Induction of singlet oxygen generation in toluene solution in presence of oxygen at 670 nm assessed as decay rate constant of triplet excited state by femtosecond transient absorption spectroscopy; format: functional
[18] = Drug uptake in human UM-UC-3 cells xenografted in SCID mouse at 0.47 umol/kg formulated with 1% tween 80 solution and measured at 24 hrs post injection by IVIS analysis; format: ADME, cell-based, UMUC3; settings: in vivo; outline: as §1
[19] = Induction of singlet oxygen generation in Ar-saturated toluene solution at 670 nm assessed as decay rate constant of triplet excited state by femtosecond transient absorption spectroscopy; format: functional
[20] = Induction of singlet oxygen generation in oxygen-saturated toluene solution at 670 nm assessed as decay rate constant of triplet excited state by femtosecond transient absorption spectroscopy; format: functional

Structure (SMILES) | Activity (T-24 [1]) | Activity (UMUC3 [2]) | Activity (UMUC3 [3]) | Activity (UMUC3 [4]) | Activity (UMUC3 [5]) | Activity (T-24 [6]) | Time [7] | Activity (UMUC3 [8]) | Activity (T-24 [9]) | Drug uptake [10] | Drug uptake [11] | K [12] | K [13] | Drug uptake [14] | Activity (UMUC3 [15]) | Drug uptake [16] | K [17] | Drug uptake [18] | K [19] | K [20]
CCC1=C(C)c2cc3[nH]c(cc4nc(c5c6[nH]c(cc1n2)c(C)c6C(=O)C5)[C@@H](CCC(=O)OC)[C@@H]4C)c(C)c3C(C)OCc1cccc(I)c1 (some centres not stated) | Active | Active | Active | Active | 20% | inactive | 1 nanoseconds | Active | Active | Active |  |  |  |  |  |  |  |  |  | 
CCC1=C(C)c2cc3[nH]c(cc4nc(c5c6[nH]c(cc1n2)c(C)c6C(=O)C5)[C@@H](CCC(=O)NCc1cccc(I)c1)[C@@H]4C)c(C)c3C(C)OCc1cccc(C#Cc2cccc(Nc3ncnc4cc(OCCOC)c(OCCOC)cc34)c2)c1 (some centres not stated) |  |  |  |  |  |  | 83 pS |  |  | Active | Active | 4.27 ×10⁴ /s | 3.17 ×10⁹ /M/s | Active | inactive | Active | 0.634 ×10⁶ /s | Active | 4.27 ×10⁴ /s | 6.34 ×10⁵ /s
